A selection: hits, their analogues and other compounds. The true share with any hit is near 1.5%.
HCV core dimer: blocks dimerization of HCV core protein; TR-FRET GST/Flag-core106 dimerization, 1536-well; 0.33% of 300,000 active; inhibition, % at 5 µM;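 active means inhibition above the mean of all tested compounds plus 3 SD, set per screening campaign, cut at about 45% in these data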
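Material: Tagged HCV core106 pair (GST and Flag) | Amount: GST-core106 13.5 nM, Flag-core106 17 nM | Medium: KF-containing HEPES buffer, pH 7.45, DTT, CHAPS, BSA | Reagent: Eu donor and XL665 acceptor anti-tag antibodies | Schedule: 4 h at 22.5 °C | Technique: Time-resolved FRET, ex 340 nm, em 617 and 671 nm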
CendR NRP1 mod: NRP-1/CendR interaction modulation; O14786; FAM-RPARPAR peptide binding to NRP-1, fluorescence polarization; inhibition, % at 25 µM; 0.85% of 360,000 active;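 active means inhibition or corrected inhibition above about 18%, plus a signal ratio from 0.5 to 1.5, limit read from the data, passing the limit was not always enough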
Target sequence (O14786 whole entry, looked up): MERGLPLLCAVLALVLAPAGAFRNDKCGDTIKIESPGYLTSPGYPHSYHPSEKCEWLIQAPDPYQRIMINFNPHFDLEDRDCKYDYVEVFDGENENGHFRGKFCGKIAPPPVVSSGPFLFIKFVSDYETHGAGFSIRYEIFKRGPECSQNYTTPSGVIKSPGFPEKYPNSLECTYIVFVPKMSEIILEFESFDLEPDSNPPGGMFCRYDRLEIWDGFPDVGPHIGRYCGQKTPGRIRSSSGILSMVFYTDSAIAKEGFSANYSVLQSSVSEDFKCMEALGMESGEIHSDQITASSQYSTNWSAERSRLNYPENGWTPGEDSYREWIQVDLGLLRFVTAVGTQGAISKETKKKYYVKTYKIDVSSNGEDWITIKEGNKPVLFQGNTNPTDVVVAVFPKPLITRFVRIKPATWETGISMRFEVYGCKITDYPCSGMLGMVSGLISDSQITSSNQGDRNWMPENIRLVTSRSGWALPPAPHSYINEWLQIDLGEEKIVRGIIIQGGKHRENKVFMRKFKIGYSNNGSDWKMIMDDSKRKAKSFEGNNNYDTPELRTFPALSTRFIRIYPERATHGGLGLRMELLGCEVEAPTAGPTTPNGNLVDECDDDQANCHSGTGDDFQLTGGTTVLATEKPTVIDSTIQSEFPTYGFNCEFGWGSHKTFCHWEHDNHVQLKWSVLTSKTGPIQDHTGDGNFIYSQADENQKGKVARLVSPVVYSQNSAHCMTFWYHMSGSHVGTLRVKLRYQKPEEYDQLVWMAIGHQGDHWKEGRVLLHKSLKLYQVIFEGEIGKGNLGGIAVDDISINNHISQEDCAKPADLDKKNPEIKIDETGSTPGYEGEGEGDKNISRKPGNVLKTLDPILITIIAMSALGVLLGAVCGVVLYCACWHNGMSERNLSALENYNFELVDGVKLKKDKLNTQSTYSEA
MEX-5 binding: C. elegans MEX-5 TCR-2 RNA binding activity | Q9XUB2 | MEX-5/FITC-TCR2 RNA binding, fluorescence polarization; stronger effect = lower value | activity score (negative = inhibition of binding), % at 10 µM | 0.38% of 300,000 active;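 active means inhibition past about -25% in most replicates, and total fluorescence under double the plate's negative control median, limit read from the data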
FID counter: fluorescent intercalator displacement, NS3 helicase counter-screen; DNA fluorescent intercalator displacement, fluorescence; inhibition, % at 7.9 µM; 0.17% of 290,000 active; AID 1845; in the data active means inhibition above about 37%;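 further: higher means more ethidium bromide displaced from hairpin DNA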
Hits are given with their value; . = inactive; / = not tested or not shown.

SMILES	HCV core dimer	CendR NRP1 mod	MEX-5 binding	FID counter
CN1OC[C@@H]2CN(Cc3ccccc3)[C@H](c3cccc(Oc4ccccc4)c3)C[C@@H]21	/	25	/	/
CC1CCN(S(=O)(=O)c2ccc(NC(=O)Cc3cccs3)cc2)CC1	65	.	.	.
COc1ccc([C@H]2Cc3cc(O)cc(O)c3C(=O)O2)cc1O	/	.	/	/
O=C(Nc1cccc(Cl)c1)c1csc([C@H]2C[C@H](O)[C@@H](CO)O2)n1	/	.	/	/
CCn1cc(C(=O)NCc2ccccn2)c(=O)c2cc(S(=O)(=O)N3CCCCC3)ccc21	/	/	-71.9	.
Cc1ccc(C)n1-c1ccc(C(=O)O)cc1	.	/	-50	.
COC(=O)C1=C(C)N=C2SC(C#N)=C(N)N2C1c1ccc(OC)cc1 (stereo unspecified)	.	.	.	.
O=C(COC(=O)c1ccccc1Nc1cccc(C(F)(F)F)c1)NCc1ccco1	64.2	.	.	.
O=C(CC1NC(=O)NC1=O)Nc1cccc2ccccc12 (stereo unspecified)	.	.	.	.
CC(C)(C)c1ccc(S(=O)(=O)N2CCN(c3ncccn3)CC2)cc1	.	26.9	.	.
COc1cccc(-c2cnc3c(NC=O)cc(-c4ccncc4)cn23)c1	/	.	/	/
CCOc1cnc(-c2c(-c3c(Cl)cccc3Cl)noc2C)o1	.	27	.	.
COc1ccccc1CNC(=O)c1cc(-c2ccccc2C)nn1CC1CC(c2cccnc2)=NO1 (stereo unspecified)	/	.	/	/
CC(C(=O)N1CCN(c2ccc(Cl)cc2)CC1)c1ncc(C(F)(F)F)cc1Cl (stereo unspecified)	.	47	.	.
COc1ccc(-c2ccc(CN3C(C(C)C)C(=O)N(Cc4cn(Cc5ccco5)nn4)CCS3(=O)=O)cc2)cn1 (stereo unspecified)	/	.	/	/
O=C(O)CCN1C(=O)c2ccc(NC(=O)c3ccco3)cc2C1=O	.	21.0	.	.
O=C(NCc1ccco1)c1ccc(S(=O)(=O)N2CCCCC2)cc1	.	.	.	.
CCCCCc1cc(=O)oc2c(C(CCN3CCCC3)c3ccc(N(C)C)cc3)c(OC)cc(OC)c12 (stereo unspecified)	.	.	.	/
CCC(=O)Nc1ccc(N2CCCCC2)cc1	.	.	.	.
COc1ccc(NC(=S)NNc2ccc(S(=O)(=O)Nc3ccccc3C(=O)O)cc2[N+](=O)[O-])cc1	.	.	-87	.
O=[N+]1C2=C(CCCC2)N([O-])C12CCCC2	.	.	.	.
COCCNC(=O)C1CCCN(C(=O)c2ccc(SC(F)(F)F)cc2)CC1 (stereo unspecified)	/	.	/	/
Cc1ccc(C(=O)NCC(=O)OCC(=O)c2ccc3c(c2)NC(=O)CO3)cc1	.	31	.	.
CC(C)(C)c1ccc(C(O)c2ncc(-c3ccccc3F)[nH]2)cc1 (stereo unspecified)	/	.	/	/
COc1ccc([C@H]2C[C@@H](O)[C@H](n3cc(COC(=O)c4ccccc4)nn3)CN2C(=O)C2CCCCC2)cc1	/	.	/	/
SMILES	HCV core dimer	CendR NRP1 mod	MEX-5 binding	FID counter
CCN(c1ccccc1)S(=O)(=O)c1ccc(C(=O)N(CCCN(C)C)c2nc3c(C)cccc3s2)cc1	.	.	.	37.3
O=[N+]([O-])c1ccc(C[n+]2cccc3c4ccccc4ccc32)cc1	.	.	.	.
CC1=C2C3OC(=O)C(C)C3CCC2(C)C=C(Br)C1=O (stereo unspecified)	/	.	/	/
CC1(C(=O)NCC2CC2)Cc2c(-c3cccc(C(F)(F)F)c3)ccnc2O1 (stereo unspecified)	/	34.6	/	/
CCN(C(=O)CSc1nnc(-c2ccccc2Cl)n1C1CCCC1)C1CCS(=O)(=O)C1 (stereo unspecified)	.	19.8	.	.
O=C(NC1CCCC1)C(C1CC1)n1c(-c2ccnc3ccccc23)nc2ccccc21 (stereo unspecified)	/	.	/	/
COc1ccc(CC(=O)OCC(=O)c2ccc(OC)c(OC)c2)cc1	/	17	/	/
COc1ccc(N2CCN(C(=O)c3ccc(C)cc3)CC2)c([N+](=O)[O-])c1	.	.	.	.
CN1CCc2cccc3c2C1Cc1ccc(O)c(O)c1-3 (stereo unspecified)	.	.	-83.4	.
Cc1ccc(C(=O)CCC(=O)N2CCN(C/C=C/c3ccccc3)CC2)cc1	/	.	/	/
Cc1cc(C)n(-c2ccc(C(=O)Nc3nnc(C4CC4)s3)cc2)n1	.	26	.	.
CN1CCN(c2ccc(NC(=O)c3ccc(-c4ccc(Cl)cc4)o3)cc2)CC1	.	.	.	37.8
CCCCNC(=O)C1(C)CCN1Cc1ccc(C#N)cc1 (stereo unspecified)	/	.	/	/
CN1CCN(C(=O)c2cc3c(c(-c4cccc(-c5cc6ccccc6o5)c4)n2)[C@@H](CCO)N(S(=O)C(C)(C)C)C3)CC1 (stereo partly specified)	/	.	/	/
COC(=O)c1ccn(C(=O)c2ccc(Cl)cc2)n1	.	28	.	.
COc1cc(C2C(C#N)=C(N)Oc3n[nH]c(-c4cccnc4)c32)cc(Br)c1O (stereo unspecified)	.	.	-34	.
Cc1ccccc1C1=NC(c2ccc(F)cc2F)ON1 (stereo unspecified)	.	22	.	.
CCOC(=O)c1ccc(CC(=O)c2ccc(O)c(O)c2O)o1	/	.	-26.9	.
COc1ccc(C2=Nc3cccc4cccc(c34)N2)cc1	.	.	.	.
O=C1COc2ccc(C(=O)COC(=O)/C=C/c3ccc(Br)o3)cc2N1	84	.	.	/
CCOC(=O)C1=C(c2ccccc2)OC(N)=C(C#N)C1C(C)C (stereo unspecified)	.	50	.	.
Cc1ccc(NC(=O)C2CCCN2C(=O)NC2CCCCC2)cc1C (stereo unspecified)	.	28	.	.
CSc1nc2ccc(NC(=O)NC(=O)c3c(F)cccc3F)cc2s1	.	.	.	.
Cc1ccc(-c2cc(=O)c3cc(F)ccc3[nH]2)cc1	.	.	.	.
Cc1ccc(-c2csc(NCCc3nc4cc(Cl)c(Cl)cc4n3CCCO)n2)cc1	.	.	.	/
SMILES	HCV core dimer	CendR NRP1 mod	MEX-5 binding	FID counter
CSCC(C)N1CCC(n2nccc2NC(=O)CCCc2ccccc2)CC1 (stereo unspecified)	.	.	-64	.
COC(=O)C1CC2(C(=O)OC)CC(C(=O)OC)(CC(C(=O)OC)C2=O)C1=O (stereo unspecified)	/	26	/	/
CCOC(=O)C1=C(C)N(CCCC(=O)O)C(=O)NC1c1ccccc1 (stereo unspecified)	.	30	.	/
COc1cccc(S(=O)(=O)N(C)C[C@@H]2OCc3cn(nn3)CCCC(=O)N([C@H](C)CO)C[C@H]2C)c1	/	.	/	/
COc1ccc(N/C=C\C(=O)c2ccc3c(c2)OCO3)cc1	.	.	.	.
Cc1ccc(Cc2c(C3CCCCC3)nc3c(C)cc(Br)cn23)cc1	/	.	/	/
CC(C(=O)Nc1ccc(C(=O)O)c(O)c1)N1C(=O)/C(=C\c2ccco2)SC1=S (stereo unspecified)	.	.	-25.7	.
Cc1ccc2oc(=O)c3cc(C(=O)NCCCN4CCCC(C)C4)sc3c2c1 (stereo unspecified)	.	.	.	39.1
Cn1nc(-c2ccc(Cl)cc2)nc2c(=O)n(C)c(=O)nc1-2	68	/	-41	.
O=C(Nc1ccc2c(c1)OCO2)c1cccc2c1C(=O)N(Cc1cccnc1)C2	53.5	.	.	.
O=C(NCCCN1CCOCC1)c1ccc2c(=O)n(-c3ccc(F)c(Cl)c3)c(=S)[nH]c2c1	.	23.6	.	.
